Data published in ChEMBL document CHEMBL4334504 (J Med Chem, 2019).
In brackets after ≈: the same amount, converted by molar mass. Activity calls are given as the source filed them. The rule behind the calls is not given here.

What was measured:
Clostridioides difficile [1] = experiment: Antibacterial activity against Clostridium difficile 4118 ATCC BAA 1870 assessed as bacterial growth inhibition incubated for 48 hrs under anaerobic condition by CLSI protocol-based assay; assay type: functional; conditions: 4118 ATCC BAA 1870, 48 h
Outline: (§1)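 Broth microdilution following CLSI guidance. Strains pre-grown anaerobically on BHIS agar (BHI plus yeast extract, vitamin K1, hemin) at 37 °C for 48 h. ~10^5 CFU/mL in BHIS broth added to serial compound dilutions. Incubated anaerobically at 37 °C for 48 h. MIC is the lowest concentration showing visible growth inhibition.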

Clostridioides difficile [2] = experiment: Antibacterial activity against Clostridium difficile VPI 10463 ATCC 43255 assessed as bacterial growth inhibition incubated for 48 hrs under anaerobic condition by CLSI protocol based assay; assay type: functional; conditions: ATCC 43255 VPI 10463, 48 h; outline: as §1
Caco-2 = experiment: Cytotoxicity against human Caco2 cells at > 256 uM measured after 2 hrs by MTS assay; assay type: cell-based; conditions: caco-2, 2 h
HRT-18 cell line = experiment: Cytotoxicity against human HRT18 cells at > 256 uM measured after 2 hrs by MTS assay; assay type: cell-based; conditions: hrt-18, 2 h
Vero = experiment: Cytotoxicity against African green monkey Vero cells at > 256 uM measured after 2 hrs by MTS assay; assay type: cell-based; conditions: chlorocebus sabaeus
Bifidobacterium bifidum = experiment: Effect on growth of Bifidobacterium bifidum 212A ATCC 11863 measured after 48 hrs in anerobic conditions by CLSI method; assay type: organism-based; conditions: in vivo
Escherichia coli = experiment: Effect on growth of Escherichia coli ATCC 25922 assessed as bacterial growth inhibition measured after 16 to 18 hrs by CLSI method; assay type: organism-based; conditions: in vivo
Outline: (§2)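 CLSI microdilution. Colonies from TSA (16-20 h, 37 °C) suspended in PBS to 0.5 McFarland, then diluted in TSB to ~10^5 CFU/mL. Incubated with serial compound dilutions for 16-20 h at 37 °C. MIC is the lowest concentration inhibiting growth.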

Enterobacter cloacae = experiment: Effect on growth of Enterobacter cloacae ATCC BAA 1143 assessed as bacterial growth inhibition measured after 16 to 18 hrs grown in tryptic soy medium by CLSI method; assay type: organism-based; conditions: in vivo; outline: as §2
[3] = Aqueous solubility of compound in PBS buffer at 1 to 100 ug/ml at pH 7.3 to 7.5 measured after 24 hrs by HPLC analysis; assay type: physicochemical
Outline: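 3 mg compound in 3 mL PBS (pH 7.3-7.5) shaken 24 h at 25 °C, then centrifuged. Supernatant mixed 1:1 with acetonitrile and analysed by HPLC (C18, 1 mL/min). Solubility calculated from a standard curve (1 mg/mL methanol stock) and the dilution factor.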

[4] = Stability of compound in simulated gastric fluid assessed as parent compound remaining at pH 1.6 measured after 4 hrs by HPLC analysis; assay type: ADME; conditions: read-out: Stability
Outline: (§3)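 200 µL of a 50 µg/mL methanol stock mixed with 800 µL SGF (pH 1.6) or SIF (pH 6.0), stirred at 37 °C. Sampled at 4 and 8 h for isocratic HPLC (acetonitrile/water 50:50, 1.0 mL/min, 254 nm). Percent remaining calculated as AUC after incubation / AUC before incubation.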

[5] = Stability of compound in simulated gastric fluid assessed as parent compound remaining at pH 1.6 measured after 8 hrs by HPLC analysis; assay type: ADME; conditions: read-out: Stability; outline: as §3
[6] = Stability of compound in simulated intestinal fluid assessed as parent compound remaining at pH 6 measured after 4 hrs by HPLC analysis; assay type: ADME; conditions: read-out: Stability; outline: as §3
[7] = Stability of compound in simulated intestinal fluid assessed as parent compound remaining at pH 6 measured after 8 hrs by HPLC analysis; assay type: ADME; conditions: read-out: Stability; outline: as §3
Clostridioides difficile [8] = experiment: Ratio of MBC99.9 to MIC for Clostridium difficile 4118 ATCC BAA 1870; assay type: functional
Clostridioides difficile [9] = experiment: Bactericidal activity against Clostridium difficile 4118 ATCC BAA 1870 assessed as reduction in bacterial colony forming units at 8 fold MIC preincubated followed by re-plating on BHIS agar plate and measured after 6 hrs under anaerobic condition by time-kill assay relative to control; assay type: functional; design: scale not given: the % may be the effect or the level left
Clostridioides difficile [10] = experiment: Bactericidal activity against Clostridium difficile 4118 ATCC BAA 1870 incubated for 48 hrs followed by re-plating on BHIS agar plates and measured after 24 hrs; assay type: functional; conditions: read-out: MBC99.9
[11] = tested on: Lacticaseibacillus paracasei; experiment: Effect on growth of Lactobacillus casei ATCC 334 measured after 48 hrs in 5% CO2 by CLSI method
[12] = Effect on growth of Lactobacillus crispatus JV-V01 HM 103 measured after 48 hrs in 5% CO2 by CLSI method; conditions: lactobacillus crispatus jv-v01, 48 h
[13] = Effect on growth of Lactobacillus gasseri EX336960VC03 HM 400 measured after 48 hrs in 5% CO2 by CLSI method; conditions: lactobacillus gasseri ex336960vc03, 48 h
[14] = Cytotoxicity against human Caco2 cells measured after 2 hrs by MTS assay; assay type: cell-based; conditions: Caco-2 cells
[15] = Cytotoxicity against human HRT18 cells measured after 2 hrs by MTS assay; assay type: cell-based; conditions: HRT-18 cells
[16] = Cytotoxicity against African green monkey Vero cells measured after 2 hrs by MTS assay; assay type: cell-based; conditions: chlorocebus sabaeus
Clostridioides difficile [17] = experiment: Bactericidal activity against Clostridium difficile 4118 ATCC BAA 1870 assessed as reduction in bacterial colony forming units at 8 fold MIC preincubated followed by re-plating on BHIS agar plate and measured after 24 hrs under anaerobic condition by time-kill assay; assay type: functional, organism-based
[18] = Drug level in CDI patient plasma at 200 mg, po administered every 12 hrs for 10 days and measured 3 to 5 hrs post last dose by LC-MS/MS analysis; assay type: ADME, organism-based; conditions: human, in vivo

| SMILES | MIC (Clostridioides difficile [1]) [µM] | MIC (Clostridioides difficile [2]) [µM] | Activity (Caco-2) | Activity (HRT-18 cell line) | Activity (Vero) | MIC (Bifidobacterium bifidum) [µM] | MIC (Escherichia coli) [µM] | MIC (Enterobacter cloacae) [µM] | solubility at 24 h [3] [µg/mL] | remaining at 4 h [4] [%] | remaining at 8 h [5] [%] | remaining at 4 h [6] [%] | remaining at 8 h [7] [%] | MIC [11] [µM] | MIC [12] [µM] | MIC [13] | further results |
| --- | --- | --- | --- | --- | --- | --- | --- | --- | --- | --- | --- | --- | --- | --- | --- | --- | --- |
| O=c1[nH]c(/C=C/c2ccc(F)cc2)nc2c([N+](=O)[O-])csc12 | 3 (≈ 0.952 µg/mL) | 6 (≈ 1.9 µg/mL) | Non-Toxic | Non-Toxic | Non-Toxic | > 807 | > 807 | > 807 | 14.8 (≈ 46.6 µM) | 50 | 48 | 60 | 51 | > 807 | > 807 | > 807 µM | Ratio (Clostridioides difficile [8]): 2; Activity (Clostridioides difficile [9]): 100%; MBC (Clostridioides difficile [10]): 6 µM (≈ 1.9 µg/mL) |
| Cc1nc2c([N+](=O)[O-])csc2c(=O)n1Cc1ccccc1 | 7 (≈ 2.11 µg/mL) | 56 (≈ 16.9 µg/mL) | Non-Toxic | Non-Toxic | Non-Toxic | > 425 | > 850 | > 850 | – | – | – | – | – | > 425 | > 425 | > 425 µM | – |
| Cc1nc(N2CCOCC2)c2scc([N+](=O)[O-])c2n1 | 14 (≈ 3.92 µg/mL) | 14 (≈ 3.92 µg/mL) | Non-Toxic | Non-Toxic | Non-Toxic | > 913 | > 913 | > 913 | 18.7 (≈ 66.7 µM) | < 10 | < 10 | 79 | 80 | > 913 | > 913 | > 913 µM | – |
| Cc1nc2c([N+](=O)[O-])csc2c(=O)n1CCCc1ccccc1 | 12 (≈ 3.95 µg/mL) | 12 (≈ 3.95 µg/mL) | Non-Toxic | Non-Toxic | Non-Toxic | > 777 | > 777 | > 777 | 10.8 (≈ 32.7 µM) | 45 | < 10 | < 10 | < 10 | > 777 | > 777 | > 777 µM | – |
| Cc1nc2c([N+](=O)[O-])csc2c(=O)n1Cc1ccc([N+](=O)[O-])cc1 | 6 (≈ 2.08 µg/mL) | 12 (≈ 4.16 µg/mL) | Non-Toxic | Non-Toxic | Non-Toxic | > 739 | > 739 | > 739 | 12.7 (≈ 36.8 µM) | > 95 | > 95 | > 95 | 90 | > 739 | > 739 | > 739 µM | – |
| Cc1nc2c([N+](=O)[O-])csc2c(=O)[nH]1 | 19 (≈ 4.01 µg/mL) | 38 (≈ 8.03 µg/mL) | Non-Toxic | Non-Toxic | Non-Toxic | > 1212 | > 1212 | > 1212 | > 500 | 90 | 90 | 91 | 76 | > 1212 | > 1212 | > 1212 µM | CC50 at 2 h [14]: > 606 µM; CC50 at 2 h [15]: > 606 µM; CC50 at 2 h [16]: > 606 µM |
| O=c1[nH]c(/C=C/c2ccc(Cl)cc2)nc2c([N+](=O)[O-])csc12 | 6 (≈ 2 µg/mL) | 6 (≈ 2 µg/mL) | Non-Toxic | Non-Toxic | Non-Toxic | > 767 | > 767 | > 767 | – | – | – | – | – | > 767 | > 767 | > 767 µM | – |
| O=c1[nH]c(/C=C/c2ccccc2F)nc2c([N+](=O)[O-])csc12 | 6 (≈ 1.9 µg/mL) | 12 (≈ 3.81 µg/mL) | Non-Toxic | Non-Toxic | Non-Toxic | > 807 | > 807 | > 807 | – | – | – | – | – | > 807 | > 807 | > 807 µM | – |
| CCc1c(Cl)c(O)c(Cl)c(O)c1C(=O)O[C@H]1[C@H](O)[C@H](OC)[C@H](OC/C2=C\C=C\C[C@H](O)/C(C)=C/[C@H](CC)[C@@H](O[C@@H]3OC(C)(C)[C@@H](OC(=O)C(C)C)[C@H](O)[C@@H]3O)/C(C)=C/C(C)=C/C[C@@H]([C@@H](C)O)OC2=O)O[C@@H]1C [FIDAXOMICIN] | 0.1 (≈ 0.106 µg/mL) | 0.1 (≈ 0.106 µg/mL) | – | – | – | > 242 | – | – | – | – | – | – | – | > 242 | 30 (≈ 31.7 µg/mL) | <= 2 uM | Activity (Clostridioides difficile [17]): Active; Cp [18]: 25 to 50 ng/mL |
